A selection: hits, their analogues and other compounds. The true share with any hit is near 6.7%.
T cruzi repl = blocks replication of Trypanosoma cruzi. inhibition, % (no concentration beside the values). AID 1885. T. cruzi beta-gal in NIH3T3, luminescence, 90 h. 1.4% of 300,000 active;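 active means mean inhibition across valid replicates above about 55%, limit read from the data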;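 further: signal also drops with host cell toxicity which is not excluded here; higher percent means less beta-gal luminescence so fewer parasites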
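System: Mouse NIH/3T3 fibroblasts infected with β-gal-expressing T. cruzi Tulahuen C4 | Quantity: NIH/3T3 cells, 5,000 per well | Reagent: 5000 reporter trypomastigotes per well | Dosing: Compound pinned at 50 nL/well, DMSO | Schedule: 3 h host attachment, then at least 90 h co-culture | Detection: GalScreen luminescence, 60 min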
Beta cell apopt = beta cell apoptosis inhibition; INS-1E cytokine-induced death, ATP luminescence, 48 h; percent of positive-control rescue, neutral wells zero; protection from apoptosis, % (concentration not given with the values); 0.8% of 300,000 active;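 active means Every replicate reaches about 75%, or at least half do and their mean reaches it too, limit read from the data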;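 further: higher means more ATP so stronger rescue from cytokine killing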
NR3A LBD binder = modulators (binders) of human NR3A ligand-binding domain | NR3A LBD differential scanning fluorimetry, Tm shift; 0% = protein alone, 100% = glycine-bound protein | Tm shift relative to glycine control, % at 25 µM | 2.5% of 340,000 active;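 active means melting temperature shift of at least 10% of the positive control shift, at one fixed dose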
CHOP inh = CHOP inhibition in unfolded protein response. CHO-K1 CHOP-promoter luciferase, tunicamycin-induced, 15-18 h. inhibition, % at 10 µM. 3.8% of 220,000 active;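 active means compounds that reduced the stress-induced luciferase reporter signal by more than about 70% of percent inhibition, limit read from the data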
PREPL inh = human PREPL enzyme inhibition; Q4J6C6; inhibition, % at 5.96 µM; AID 2751; recombinant PREPL, fluorescence polarization activity-based probe; 0.68% of 320,000 active; in the data active means inhibition above about 43%
Target sequence (Q4J6C6 whole entry, looked up): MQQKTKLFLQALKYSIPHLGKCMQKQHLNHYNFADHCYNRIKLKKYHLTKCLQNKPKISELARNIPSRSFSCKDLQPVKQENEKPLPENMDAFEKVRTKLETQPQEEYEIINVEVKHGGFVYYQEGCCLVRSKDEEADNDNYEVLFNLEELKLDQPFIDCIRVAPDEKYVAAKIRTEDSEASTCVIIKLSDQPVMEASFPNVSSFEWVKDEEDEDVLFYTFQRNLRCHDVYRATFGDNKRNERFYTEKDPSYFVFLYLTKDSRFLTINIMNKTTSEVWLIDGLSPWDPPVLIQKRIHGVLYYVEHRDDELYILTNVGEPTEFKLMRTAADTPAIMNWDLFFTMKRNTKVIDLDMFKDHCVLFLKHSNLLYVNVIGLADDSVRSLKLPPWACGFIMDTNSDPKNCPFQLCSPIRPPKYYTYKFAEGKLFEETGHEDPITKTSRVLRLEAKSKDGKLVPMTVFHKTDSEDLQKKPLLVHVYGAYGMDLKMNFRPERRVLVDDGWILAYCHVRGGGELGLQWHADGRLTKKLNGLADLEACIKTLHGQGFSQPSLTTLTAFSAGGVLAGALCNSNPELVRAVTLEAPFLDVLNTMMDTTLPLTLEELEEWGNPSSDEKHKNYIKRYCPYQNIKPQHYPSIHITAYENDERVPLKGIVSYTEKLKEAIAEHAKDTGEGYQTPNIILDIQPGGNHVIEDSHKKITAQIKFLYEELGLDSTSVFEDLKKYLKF
CSC inhib = cancer stem cell inhibition | cancer stem cell-like cells viability, luminescence | 1.1% of 300,000 active | inhibition, % at 7.5 µM | AID 2717; in the data active means inhibition above about 75%; tested in HMLE shEcad cells
A number is an active result.

Cc1ccc(-c2nc(CN3CCN(C(=O)C4CCCO4)CC3)cs2)cc1 (centres undefined) was read as T cruzi repl inactive, Beta cell apopt inactive, NR3A LBD binder 11, PREPL inh inactive and CSC inhib inactive.
For Cc1cc(C(=O)Nc2ccc(S(=O)(=O)N3CCOCC3)cc2)ccc1[N+](=O)[O-] the results were T cruzi repl inactive, Beta cell apopt inactive, NR3A LBD binder 30.4, PREPL inh inactive and CSC inhib inactive.
`Cc1nc2ccc(NS(=O)(=O)c3ccc4c(c3)OCCO4)cc2s1` gave T cruzi repl inactive, Beta cell apopt 123, NR3A LBD binder inactive, CHOP inh inactive, PREPL inh inactive and CSC inhib inactive.
Cc1ccc(O)c(C2=Nc3ccccc3N=C(c3ccc([N+](=O)[O-])cc3)C2)c1 was read as T cruzi repl inactive, Beta cell apopt inactive, NR3A LBD binder inactive, CHOP inh inactive, PREPL inh inactive and CSC inhib inactive.
Screening COc1ccc(Cl)c2c1[nH]c1nc(SCc3ccccn3)nnc12 returned T cruzi repl inactive, NR3A LBD binder inactive, CHOP inh inactive and PREPL inh inactive.
Screening CC(C)C(=O)NC(c1ccco1)c1ccc2cccnc2c1O (centres undefined) returned T cruzi repl inactive, Beta cell apopt 116.8, NR3A LBD binder inactive, PREPL inh inactive and CSC inhib inactive.
For CC1=CC(=O)C(C(C)C)=C/C1=N/OS(=O)(=O)c1ccccc1 the results were T cruzi repl inactive, Beta cell apopt 105, NR3A LBD binder inactive, CHOP inh 106, PREPL inh inactive and CSC inhib inconclusive.
C/C(=N\NC(=O)c1cc(-c2cccc([N+](=O)[O-])c2)n[nH]1)c1ccc(F)cc1 was read as T cruzi repl inactive, Beta cell apopt inactive, NR3A LBD binder 63, CHOP inh inactive, PREPL inh inactive and CSC inhib inactive.
For CC(C)(C)c1ccc(C(=O)NC2CCN(Cc3ccccc3)CC2)cc1 the results were T cruzi repl inactive, Beta cell apopt inactive, NR3A LBD binder inactive, PREPL inh inactive and CSC inhib inactive.
O=C(/C=C/c1ccc2c(c1)OCO2)Nc1nc(-c2ccc(F)cc2F)cs1 was read as T cruzi repl inactive, Beta cell apopt inactive, CHOP inh inactive, PREPL inh inactive and CSC inhib 95.
For O=C(Nc1ccccc1C(=O)O)c1ccc(Cl)c(S(=O)(=O)N2CCOCC2)c1 the results were T cruzi repl inactive, Beta cell apopt inactive, NR3A LBD binder inactive, CHOP inh inactive, PREPL inh inactive and CSC inhib inactive.
CNC(=O)Cn1c(C)cc(=O)c2cccc(C)c21 was read as T cruzi repl inactive, Beta cell apopt inactive, NR3A LBD binder inactive, CHOP inh inactive, PREPL inh inactive and CSC inhib inactive.
`O=C(O)COc1ccccc1C(Nc1cccnc1)c1cc(Cl)c2cccnc2c1O` (centres undefined) gave T cruzi repl inactive, NR3A LBD binder inactive and CHOP inh inactive.
`Nc1nnc(-c2ccc(Cl)cc2Cl)s1` gave T cruzi repl inactive, Beta cell apopt inactive, NR3A LBD binder 12, CHOP inh inactive, PREPL inh inactive and CSC inhib inactive.
For O=C(NC(=S)Nc1ccc(NC(=O)c2ccccc2)cc1)c1ccc(F)cc1 the results were T cruzi repl inactive, Beta cell apopt inactive, NR3A LBD binder 19.8, PREPL inh inactive and CSC inhib inactive.
For O=C(Nc1ccc2oc(=O)ccc2c1)c1ccc2ccccc2c1 the results were T cruzi repl inactive, Beta cell apopt inactive, NR3A LBD binder 34, PREPL inh inactive and CSC inhib inactive.
Screening CN(/N=C/c1ccc(O)cc1O)c1nc(-c2ccccc2)cc(-c2ccccc2)n1 returned T cruzi repl inconclusive, Beta cell apopt inactive, NR3A LBD binder 22, CHOP inh inactive, PREPL inh inactive and CSC inhib 89.
`Cc1cc(C(=O)NNc2ccc(F)cc2)no1` gave T cruzi repl inactive, Beta cell apopt inactive, NR3A LBD binder inactive, CHOP inh inactive, PREPL inh inactive and CSC inhib 96.
Cc1ccsc1/C=C1/NC(=O)N(Cc2ccc(F)cc2)C1=O was read as T cruzi repl inactive, Beta cell apopt inactive, NR3A LBD binder inactive, CHOP inh inactive, PREPL inh inactive and CSC inhib inactive.
`Cc1nc2ccc(NC(=O)c3ccc(C)c(S(=O)(=O)N4CCOCC4)c3)cc2s1` gave Beta cell apopt inactive, NR3A LBD binder 13 and PREPL inh inactive.
CC(=O)N(Cc1ccccc1C)c1cccc(C)c1C was read as T cruzi repl inactive, Beta cell apopt inactive, NR3A LBD binder inactive, CHOP inh inactive, PREPL inh inactive and CSC inhib inactive.
`Cc1ccc2nc(-c3ccncc3)cc(C(=O)N3CCOCC3)c2c1` gave T cruzi repl inactive, NR3A LBD binder inactive, PREPL inh inactive and CSC inhib inactive.
Screening COc1cc(C2c3cc4c(cc3OC(C)(N3CCCC3)C2C)OCO4)cc(OC)c1OC (centres undefined) returned NR3A LBD binder inactive.
Screening Cc1ccc(-n2cc(CN3CCC(O)(c4ccccn4)CC3)c(-c3ccc(F)cc3)n2)cc1 returned T cruzi repl 55, Beta cell apopt inactive, NR3A LBD binder inactive, CHOP inh inactive, PREPL inh inactive and CSC inhib inactive.
`Cc1cc(S(=O)(=O)NCc2ccccc2)ccc1OCC(=O)NCc1ccncc1` gave T cruzi repl inactive, Beta cell apopt inactive, NR3A LBD binder 13, PREPL inh inactive and CSC inhib inactive.
`COc1ccc(OC)c(Nc2nc(NCc3ccco3)c3ccccc3n2)c1` gave T cruzi repl inactive, NR3A LBD binder inactive, PREPL inh inactive and CSC inhib inactive.
`Oc1c(Br)cc(Br)cc1/C=N/c1nc2c(s1)CCCC2` gave T cruzi repl inactive, Beta cell apopt inactive, NR3A LBD binder inactive, CHOP inh 86, PREPL inh inactive and CSC inhib inactive.
c1ccc(CCNc2nc(-c3ccncc3)cs2)cc1 was read as T cruzi repl 83, Beta cell apopt inactive, NR3A LBD binder inactive, CHOP inh inactive, PREPL inh inactive and CSC inhib inactive.
For Cc1ccc(C2CC(=O)C=C(Nc3ccc(Cl)cc3)C2)cc1 (centres undefined) the results were T cruzi repl inactive, Beta cell apopt inactive, NR3A LBD binder inactive, CHOP inh 73 and PREPL inh inactive.
`CCOc1cccc2sc(=NC(=O)CCS(=O)(=O)c3ccccc3)n(CC)c12` gave T cruzi repl inactive, Beta cell apopt inactive, NR3A LBD binder inactive, PREPL inh inactive and CSC inhib inactive.
`CCOC(=O)c1c(NC(=O)COC(=O)c2ccccc2NC)sc(C(=O)N(C)C)c1C` gave T cruzi repl 59, Beta cell apopt inactive, NR3A LBD binder inactive and PREPL inh inactive.
COC(=O)c1ccc(-c2ncc[nH]2)cc1 was read as T cruzi repl inactive, Beta cell apopt inactive, NR3A LBD binder inactive, CHOP inh inactive, PREPL inh inactive and CSC inhib inactive.

From PubChem BioAssay
